Assay results published in ChEMBL document CHEMBL1124779, “Synthesis and antitumor activity of 1-[[(dialkylamino)alkyl]amino]-4-methyl-5H-pyrido[4,3-b]benzo[e]- and -benzo[g])indoles. A new class of antineoplastic agents” (1990).
Values after ≈ are worked out from the molar mass of the structure shown. Values joined by “and” are separate entries in the source; they are usually repeats but may differ in a detail not shown here. Identical values can stand only once.

Experiments:
L1210 [1] = assay: Tested for cytotoxicity in the multiple tumor disk diffusion soft agar assay at the dose of 15 ug/disk against leukemia L1210; range is 450-600; format: functional, Mus musculus
Method in brief: (§1)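 Soft agar disk diffusion: bottom layer 0.8% noble agar, top layer 0.47% noble agar, both in 1:1 CMRL-Fischer medium with 11% horse serum. Top layer seeded with 5×10^3 L1210 cells or 10^6 solid tumor cells (C38, PO3). Drug applied on a dried 6-mm filter-paper disk. Incubation 7-11 days. Inhibition zone measured by inverted microscope, in units (1 unit = 30 μm).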

P388 [2] = assay: In vivo T/C (survival time treated/survival time control x 100) was determined against P388 leukemia cells at 40 mg/Kg; format: functional, Mus musculus
Method in brief: (§2)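 B6D2 F1 mice, at least five per group, were inoculated ip on day 0 with 10^6 viable P388 cells (25 mL/kg). Compounds were dissolved in distilled water and given ip (25 mL/kg) daily on days 1–4. Mortality was checked daily, with necropsy of dead animals. T/C×100 was median survival, treated versus control. Survivors beyond 50 days counted as cured and were excluded from the median.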

P388 [3] = assay: In vitro cytotoxicity was determined against P388 leukemia cells; format: functional; conditions: Mus musculus, read-out: ID50 (the source's name)
Method in brief: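 P388 cells in exponential growth, RPMI 1640 with 2 mM glutamine, 10 μM 2-mercaptoethanol and 10% FCS, 5% CO2, 37 °C. Cells at 10^5 cells/mL. Drugs in distilled water added on day 0. Cells counted by Coulter counter after 96 h. ID50 (μg/mL, 50% inhibition of proliferation) estimated by regression of concentration/response data.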

[4] = Cytotoxicity in the multiple tumor disk diffusion soft agar assay at the dose of 15 ug/disk against solid tumor C38.; format: functional, Mus musculus; method in brief: as §1
L1210 [5] = assay: Tested for cytotoxicity in the multiple tumor disk diffusion soft agar assay at the dose of 15 ug/disk against leukemia L1210; U = 32 uM; format: functional, Mus musculus; method in brief: as §1
P388 [6] = assay: In vivo T/C (survival time treated/survival time control x 100) was determined against P388 leukemia cells at 20 mg/Kg; format: functional, Mus musculus; method in brief: as §2
[7] = Tested for cytotoxicity in the multiple tumor disk diffusion soft agar assay at the dose of 15 ug/disk against solid tumor C38; U = 32 uM; format: functional, Mus musculus; method in brief: as §1
L1210 [8] = assay: Tested for cytotoxicity in the multiple tumor disk diffusion soft agar assay at the dose of 15 ug/disk against leukemia L1210; format: functional, Mus musculus; method in brief: as §1
L1210 [9] = assay: Cytotoxicity in the multiple tumor disk diffusion soft agar assay at the dose of 15 ug/disk against leukemia L1210; format: functional, Mus musculus; method in brief: as §1
[10] = Cytotoxicity in the multiple tumor disk diffusion soft agar assay at the dose of 15 ug/disk against solid tumor PO3; format: functional, Mus musculus; method in brief: as §1
L1210 [11] = assay: In vivo T/C (survival time treated/survival time control x 100) was determined against L1210 leukemia cells at 20 mg/Kg; format: functional, Mus musculus
Method in brief: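 B6D2 F1 mice, at least five per group, were inoculated ip on day 0 with 10^5 viable L1210 cells (25 mL/kg). Compounds were dissolved in distilled water and given ip (25 mL/kg) on days 1–4. Deaths were checked daily, with necropsy to separate tumor from toxic death. T/C×100 was median survival of treated over controls. Mice surviving over 50 days counted as cured and were excluded from the median.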

[12] = Tested for cytotoxicity in the multiple tumor disk diffusion soft agar assay at the dose of 15 ug/disk against solid tumor C38; format: functional, Mus musculus; method in brief: as §1
[13] = Tested for cytotoxicity in the multiple tumor disk diffusion soft agar assay at the dose of 15 ug/disk against solid tumor PO3; format: functional, Mus musculus; method in brief: as §1
[14] = Tested for cytotoxicity in the multiple tumor disk diffusion soft agar assay at the dose of 15 ug/disk against solid tumor C38; range is 650-675; format: functional, Mus musculus; method in brief: as §1
L1210 [15] = assay: Tested for cytotoxicity in the multiple tumor disk diffusion soft agar assay at the dose of 15 ug/disk against leukemia L1210; range is 300-375; format: functional, Mus musculus; method in brief: as §1
P388 [16] = assay: In vivo T/C (survival time treated/survival time control x 100) was determined against P388 leukemia cells at 10 mg/Kg; format: functional, Mus musculus; method in brief: as §2
L1210 [17] = assay: Tested for cytotoxicity in the multiple tumor disk diffusion soft agar assay at the dose of 15 ug/disk against leukemia L1210; range is 0-450; format: functional, Mus musculus; method in brief: as §1
[18] = Tested for cytotoxicity in the multiple tumor disk diffusion soft agar assay at the dose of 15 ug/disk against solid tumor PO3; range is 350-450; format: functional, Mus musculus; method in brief: as §1
Mus musculus = assay: In vivo total number of survivors was determined against P388 leukemia cells out of 5 mouse at 50 day; format: functional; method in brief: as §2

Compound: CCN(CC)CCCNc1ncc(C)c2c1c1c3ccccc3ccc1n2C
- Cytotoxicity (L1210 [1]): 450 U
- T/C x100 (P388 [2]): 124
- IC50 (P388 [3]): 0.1 µg/mL (≈ 0.267 µM)
- Cytotoxicity [4]: 520 U

Compound: Cc1cnc(NCCCN(C)C)c2c3ccc4c(O)cccc4c3n(C)c12
- Cytotoxicity (L1210 [5]): 675 U
- T/C x100 (P388 [6]): 135
- IC50 (P388 [3]): 0.025 µg/mL (≈ 0.069 µM)
- Cytotoxicity [7]: 900 U

Compound: CCN(CC)CCCNc1[nH]cc(C)c2nc3c(ccc4cc(OC)ccc43)c1-2
- Cytotoxicity (L1210 [8]): 325 U
- Cytotoxicity (L1210 [9]): 200 U
- T/C x100 (P388 [2]): 131
- IC50 (P388 [3]): 0.5 µg/mL (≈ 1.28 µM)
- Cytotoxicity [4]: 285 U
- Cytotoxicity [10]: 200 U

Compound: COc1ccc2c(ccc3[nH]c4c(C)cnc(NCCCN(C)C)c4c32)c1
- T/C x100 (L1210 [11]): 127
- Cytotoxicity (L1210 [9]): 750 U and 350 U
- IC50 (P388 [3]): 0.75 µg/mL (≈ 2.07 µM)
- Cytotoxicity [12]: 800 U and 450 U
- Cytotoxicity [13]: 630 U and 300 U

Compound: CCN(CC)CCCNc1ncc(C)c2c1c1c3ccc(O)cc3ccc1n2C
- T/C x100 (L1210 [11]): 129
- Cytotoxicity (L1210 [9]): 450 U
- T/C x100 (P388 [6]): 232
- IC50 (P388 [3]): 0.025 µg/mL (≈ 0.064 µM)
- Cytotoxicity [14]: 650 U

Compound: CCN(CC)CCCNc1[nH]cc(C)c2nc3c(ccc4ccccc43)c1-2
- Cytotoxicity (L1210 [15]): 300 U
- Cytotoxicity (L1210 [9]): 500 U
- T/C x100 (P388 [16]): 102
- IC50 (P388 [3]): 0.75 µg/mL (≈ 2.08 µM)
- Cytotoxicity [4]: 460 U
- Cytotoxicity [10]: 200 U

Compound: Cc1cnc(NCCCN(C)C)c2c3c4ccc(O)cc4ccc3n(C)c12
- T/C x100 (L1210 [11]): 127
- Cytotoxicity (L1210 [17]): 0 U
- Cytotoxicity (L1210 [9]): 350 U
- T/C x100 (P388 [6]): 243
- IC50 (P388 [3]): 0.015 µg/mL (≈ 0.0414 µM)
- Cytotoxicity [4]: 750 U
- Cytotoxicity [18]: 350 U
- Survivors (Mus musculus): 1

Compound: CCN(CC)CCCNc1ncc(C)c2c1c1ccc3cc(O)ccc3c1n2C
- Cytotoxicity (L1210 [8]): 400 U
- Cytotoxicity (L1210 [9]): 300 U
- T/C x100 (P388 [6]): 124
- IC50 (P388 [3]): 0.1 µg/mL (≈ 0.256 µM)
- Cytotoxicity [4]: 325 U
- Cytotoxicity [10]: 350 U
